In brackets after ≈: the same amount, converted by molar mass.
Legend:
Escherichia coli = assay: In vitro minimum inhibitory concentration for Escherichia coli (ATCC-10536) by agar dilution method; type: functional
Procedure, shortened: (§1)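 Two-fold serial dilutions of each compound dispersed in Mueller-Hinton agar; plates spot-inoculated with 2 μL of standard test strain at 10^7 CFU/mL, incubated 37 °C for 20 h; MIC read as lowest concentration inhibiting growth.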

Serratia marcescens = assay: In vitro minimum inhibitory concentration for Serratia marcescens (ATCC-27117) by agar dilution method; type: functional; procedure, shortened: as §1
Pseudomonas aeruginosa [1] = assay: In vitro minimum inhibitory concentration for Pseudomonas aeruginosa (ATCC 10145) by agar dilution method; type: functional; procedure, shortened: as §1
Enterobacter cloacae = assay: In vitro minimum inhibitory concentration for Enterobacter cloacae (ATCC-27508) by agar dilution method; type: functional; procedure, shortened: as §1
Salmonella typhimurium = assay: In vitro minimum inhibitory concentration for Salmonella Typhimurium (ATCC-14028) by agar dilution method; type: functional, Salmonella enterica subsp. enterica serovar Typhimurium; procedure, shortened: as §1
Klebsiella aerogenes = assay: In vitro minimum inhibitory concentration for Enterobacter aerogenes (ATCC-29751) by agar dilution method; type: functional; procedure, shortened: as §1
Citrobacter freundii = assay: In vitro minimum inhibitory concentration for Citrobacter freundii (ATCC-8090) by agar dilution method; type: functional; procedure, shortened: as §1
Proteus vulgaris = assay: In vitro minimum inhibitory concentration for Proteus vulgaris (ATCC-6059) by agar dilution method; type: functional; procedure, shortened: as §1
Klebsiella pneumoniae = assay: In vitro minimum inhibitory concentration for Klebsiella pneumoniae (ATCC-10031) by agar dilution method; type: functional
Staphylococcus aureus = assay: In vitro minimum inhibitory concentration for Staphylococcus aureus (ATCC 6538p) by agar dilution method; type: functional; procedure, shortened: as §1
Pseudomonas aeruginosa [2] = assay: In vitro minimum inhibitory concentration for Pseudomonas aeruginosa (ATCC-27853) by agar dilution method; type: functional; procedure, shortened: as §1
[3] = tested on: Staphylococcus epidermidis; assay: In vitro minimum inhibitory concentration for Staphylococcus epidermidis (ATCC-12228) by agar dilution method; type: functional; procedure, shortened: as §1
[4] = Escherichia coli, read-out: MIC
[5] = Serratia marcescens, read-out: MIC
[6] = Enterobacter cloacae, read-out: MIC
[7] = Salmonella enterica, read-out: MIC
[8] = Klebsiella aerogenes, read-out: MIC
[9] = Citrobacter freundii, read-out: MIC
[10] = Proteus vulgaris, read-out: MIC
[11] = Klebsiella pneumoniae, read-out: MIC
[12] = Staphylococcus aureus, ATCC 6538p, read-out: MIC
[13] = Pseudomonas aeruginosa, read-out: MIC
[14] = Staphylococcus epidermidis, read-out: MIC

| MIC (Escherichia coli; [4]) [µg/mL] | MIC (Serratia marcescens; [5]) [µg/mL] | MIC (Pseudomonas aeruginosa [1]) [µg/mL] | MIC (Enterobacter cloacae; [6]) [µg/mL] | MIC (Salmonella typhimurium; [7]) [µg/mL] | MIC (Klebsiella aerogenes; [8]) [µg/mL] | MIC (Citrobacter freundii; [9]) [µg/mL] | MIC (Proteus vulgaris; [10]) [µg/mL] | MIC (Klebsiella pneumoniae; [11]) [µg/mL] | MIC (Staphylococcus aureus; [12]) [µg/mL] | MIC (Pseudomonas aeruginosa [2]; [13]) [µg/mL] | MIC [3, 14] [µg/mL] | SMILES | further results |
| --- | --- | --- | --- | --- | --- | --- | --- | --- | --- | --- | --- | --- | --- |
| 0.06 (≈ 0.0904 µM) | 0.25 (≈ 0.377 µM) | 4 (≈ 6.03 µM) | 0.02 (≈ 0.0301 µM) | 0.13 (≈ 0.196 µM) | 0.5 (≈ 0.753 µM) | 0.06 (≈ 0.0904 µM) | 0.06 (≈ 0.0904 µM) | 0.06 (≈ 0.0904 µM) | 4 (≈ 6.03 µM) | 2 (≈ 3.01 µM) | 2 (≈ 3.01 µM) | CC(C)(O/N=C(\C(=O)NC1C(=O)N2C(C(=O)[O-])=C(CSc3nc(N)c4c([n+]3N)CCCC4)CSC12)c1cnc(N)s1)C(=O)O (stereo not given) |  |
| 0.06 (≈ 0.0941 µM) | 0.13 (≈ 0.204 µM) | 2 (≈ 3.14 µM) | 0.03 (≈ 0.047 µM) | 0.25 (≈ 0.392 µM) | 2 (≈ 3.14 µM) | 0.13 (≈ 0.204 µM) | 0.03 (≈ 0.047 µM) | 0.06 (≈ 0.0941 µM) | 2 (≈ 3.14 µM) | 1 (≈ 1.57 µM) | 1 (≈ 1.57 µM) | CC[n+]1c(N)cc(N)nc1SCC1=C(C(=O)[O-])N2C(=O)C(NC(=O)/C(=N\OC(C)(C)C(=O)O)c3cnc(N)s3)C2SC1 (stereo not given) |  |
| 1 (≈ 1.73 µM) | 2 (≈ 3.45 µM) | 32 (≈ 55.2 µM) | 0.5 (≈ 0.863 µM) | 2 (≈ 3.45 µM) | 16 (≈ 27.6 µM) | 1 (≈ 1.73 µM) | 0.063 (≈ 0.109 µM) | 0.5 (≈ 0.863 µM) | 16 (≈ 27.6 µM) | 16 (≈ 27.6 µM) | 8 (≈ 13.8 µM) | CC(C)(O/N=C(\C(=O)NC1C(=O)N2C(C(=O)O)=C(CSc3ncccn3)CSC12)c1cnc(N)s1)C(=O)O (stereo not given) |  |
| 0.25 (≈ 0.356 µM) | 0.5 (≈ 0.712 µM) | 2 (≈ 2.85 µM) | 0.06 (≈ 0.0855 µM) | 0.5 (≈ 0.712 µM) | 2 (≈ 2.85 µM) | 0.25 (≈ 0.356 µM) | 0.13 (≈ 0.185 µM) | 0.13 (≈ 0.185 µM) | 4 (≈ 5.7 µM) | 1 (≈ 1.42 µM) | 2 (≈ 2.85 µM) | CC(C)(O/N=C(\C(=O)NC1C(=O)N2C(C(=O)[O-])=C(CSc3nc(N)cc(N)[n+]3-c3ccc(O)cc3)CSC12)c1cnc(N)s1)C(=O)O (stereo not given) |  |
| 0.13 (≈ 0.192 µM) | 0.5 (≈ 0.74 µM) | 8 (≈ 11.8 µM) | 0.06 (≈ 0.0888 µM) | 0.5 (≈ 0.74 µM) | 4 (≈ 5.92 µM) | 0.25 (≈ 0.37 µM) | 0.25 (≈ 0.37 µM) | 0.13 (≈ 0.192 µM) | 2 (≈ 2.96 µM) | 4 (≈ 5.92 µM) | 1 (≈ 1.48 µM) | CN(C)c1cc2n(C)cc[n+]2c(SCC2=C(C(=O)[O-])N3C(=O)C(NC(=O)/C(=N\OC(C)(C)C(=O)O)c4cnc(N)s4)C3SC2)n1 (stereo not given) |  |
| 0.13 (≈ 0.2 µM) | 0.13 (≈ 0.2 µM) | 2 (≈ 3.08 µM) | 0.03 (≈ 0.0462 µM) | 0.25 (≈ 0.385 µM) | 2 (≈ 3.08 µM) | 0.13 (≈ 0.2 µM) | 0.06 (≈ 0.0923 µM) | 0.06 (≈ 0.0923 µM) | 4 (≈ 6.16 µM) | 2 (≈ 3.08 µM) | 2 (≈ 3.08 µM) | C/C=C/[n+]1c(N)cc(N)nc1SCC1=C(C(=O)[O-])N2C(=O)C(NC(=O)/C(=N\OC(C)(C)C(=O)O)c3cnc(N)s3)C2SC1 (stereo not given) |  |
| 0.13 (≈ 0.195 µM) | 0.5 (≈ 0.751 µM) | 4 (≈ 6.01 µM) | 0.03 (≈ 0.0451 µM) | 0.5 (≈ 0.751 µM) | 1 (≈ 1.5 µM) | 0.13 (≈ 0.195 µM) | 0.25 (≈ 0.375 µM) | 0.06 (≈ 0.0901 µM) | 2 (≈ 3 µM) | 4 (≈ 6.01 µM) | 1 (≈ 1.5 µM) | CCCC[n+]1c(N)cc(N)nc1SCC1=C(C(=O)[O-])N2C(=O)C(NC(=O)/C(=N\OC(C)(C)C(=O)O)c3cnc(N)s3)C2SC1 (stereo not given) |  |
| 0.25 (≈ 0.358 µM) | 0.5 (≈ 0.716 µM) | 16 (≈ 22.9 µM) | 0.03 (≈ 0.0429 µM) | 0.5 (≈ 0.716 µM) | 1 (≈ 1.43 µM) | 0.06 (≈ 0.0859 µM) | 0.5 (≈ 0.716 µM) | 0.06 (≈ 0.0859 µM) | 8 (≈ 11.4 µM) | 8 (≈ 11.4 µM) | 2 (≈ 2.86 µM) | C[n+]1cc(Cc2ccccc2)c(N)nc1SCC1=C(C(=O)[O-])N2C(=O)C(NC(=O)/C(=N\OC(C)(C)C(=O)O)c3cnc(N)s3)C2SC1 (stereo not given) |  |
| 0.06 (≈ 0.0925 µM) | 0.25 (≈ 0.385 µM) | 4 (≈ 6.17 µM) | 0.02 (≈ 0.0308 µM) | 0.25 (≈ 0.385 µM) | 1 (≈ 1.54 µM) | 0.13 (≈ 0.2 µM) | 0.06 (≈ 0.0925 µM) | 0.06 (≈ 0.0925 µM) | 8 (≈ 12.3 µM) | 2 (≈ 3.08 µM) | 1 (≈ 1.54 µM) | Cn1cn[n+]2c(SCC3=C(C(=O)[O-])N4C(=O)C(NC(=O)/C(=N\OC(C)(C)C(=O)O)c5cnc(N)s5)C4SC3)nc(N)cc12 (stereo not given) |  |
|  |  |  |  |  |  |  |  |  |  |  |  | C[n+]1c(N)cc(N)nc1SCC1=C(C(=O)[O-])N2C(=O)C(NC(=O)/C(=N\OC(C)(C)C(=O)O)c3cnc(N)s3)C2SC1 (stereo in doubt; 23) | MIC (Escherichia coli): 0.06 µg/mL (≈ 0.0962 µM); MIC (Serratia marcescens): 0.13 µg/mL (≈ 0.208 µM); MIC (Enterobacter cloacae): 0.06 µg/mL (≈ 0.0962 µM); MIC (Salmonella typhimurium): 0.25 µg/mL (≈ 0.401 µM); MIC (Klebsiella aerogenes): 2 µg/mL (≈ 3.21 µM); MIC (Citrobacter freundii): 0.13 µg/mL (≈ 0.208 µM); MIC (Proteus vulgaris): 0.06 µg/mL (≈ 0.0962 µM); MIC (Klebsiella pneumoniae): 0.06 µg/mL (≈ 0.0962 µM); MIC (Staphylococcus aureus): 4 µg/mL (≈ 6.41 µM); MIC (Pseudomonas aeruginosa [2]): 2 µg/mL (≈ 3.21 µM); MIC [3]: 2 µg/mL (≈ 3.21 µM) |

| SMILES | MIC (Escherichia coli; [4]) [µg/mL] | MIC (Serratia marcescens; [5]) [µg/mL] | MIC (Pseudomonas aeruginosa [1]) [µg/mL] | MIC (Enterobacter cloacae; [6]) [µg/mL] | MIC (Salmonella typhimurium; [7]) [µg/mL] | MIC (Klebsiella aerogenes; [8]) [µg/mL] | MIC (Citrobacter freundii; [9]) [µg/mL] | MIC (Proteus vulgaris; [10]) [µg/mL] | MIC (Klebsiella pneumoniae; [11]) [µg/mL] | MIC (Staphylococcus aureus; [12]) [µg/mL] | MIC (Pseudomonas aeruginosa [2]; [13]) [µg/mL] | MIC [3, 14] [µg/mL] | further results |
| --- | --- | --- | --- | --- | --- | --- | --- | --- | --- | --- | --- | --- | --- |
| CC(C)(O/N=C(\C(=O)N[C@@H]1C(=O)N2C(C(=O)[O-])=C(C[n+]3ccccc3)CS[C@H]12)c1csc(N)n1)C(=O)O [CEFTAZIDIME] | 0.06 (≈ 0.11 µM) | 0.13 (≈ 0.238 µM) | 2 (≈ 3.66 µM) | 0.03 (≈ 0.0549 µM) | 0.25 (≈ 0.457 µM) | 4 (≈ 7.32 µM) | 0.13 (≈ 0.238 µM) | 0.06 (≈ 0.11 µM) |  | 8 (≈ 14.6 µM) | 1 (≈ 1.83 µM) | 4 (≈ 7.32 µM) |  |

— ChEMBL document CHEMBL1127395, “Synthesis and antimicrobial activity of novel 3-[(aminopyrimidiniumyl)thio]methyl cephalosporins” (1994)
